Experimental findings from ChEMBL document CHEMBL3425494, “Design, synthesis, and antitumor evaluation of novel histone deacetylase inhibitors equipped with a phenylsulfonylfuroxan module as a nitric oxide donor” (J Med Chem, 2015) are described below.

The test system of series [1] is HEL. The experiment in a line: Antitumor activity against human HEL cells xenografted in BALB/c-nu mouse assessed as decrease in tumor volume at 100 mg/kg/day, po administered for 21 days measured every 3 days during compound dosing relative to control. The series is classed as functional. In short, it runs like this: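 Male athymic nude mice (6–8 weeks) inoculated s.c. in right flank with HEL cells cultured in RPMI 1640/10% FBS; treatment began when tumors were about 100 mm³ (~10 days), 6 mice per group. Oral gavage daily for 21 days; vehicle control PBS containing DMSO. Caliper measurement every 3 days, V = ab²/2; T/C = mean RTV treated / mean RTV control, RTV = Vt/V0.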

For series [2], the system named is Mus musculus. The experiment in a line: Toxicity in BALB/c-nu mouse xenografted with human HEL cells assessed as effect on liver at 120 mg/kg/day, po administered for 21 days. Format: organism-based. Also noted: route oral. Particulars: in vivo, 504 h. In short, it runs like this: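 Nude mice bearing HEL xenografts dosed orally 120 mg/kg/day for 21 days, 6 per group, controls on PBS/DMSO vehicle. After treatment, mice sacrificed and dissected to examine internal organs.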
For orientation: In xenograft studies the graft and the host belong to different species.

The target of series [3] is Histone deacetylase 1 (Homo sapiens) (UniProt Q13547). Particulars: MV4-11, 12.5 to 200 nM.
Sequence of Histone deacetylase 1 (Homo sapiens) (Q13547 whole entry): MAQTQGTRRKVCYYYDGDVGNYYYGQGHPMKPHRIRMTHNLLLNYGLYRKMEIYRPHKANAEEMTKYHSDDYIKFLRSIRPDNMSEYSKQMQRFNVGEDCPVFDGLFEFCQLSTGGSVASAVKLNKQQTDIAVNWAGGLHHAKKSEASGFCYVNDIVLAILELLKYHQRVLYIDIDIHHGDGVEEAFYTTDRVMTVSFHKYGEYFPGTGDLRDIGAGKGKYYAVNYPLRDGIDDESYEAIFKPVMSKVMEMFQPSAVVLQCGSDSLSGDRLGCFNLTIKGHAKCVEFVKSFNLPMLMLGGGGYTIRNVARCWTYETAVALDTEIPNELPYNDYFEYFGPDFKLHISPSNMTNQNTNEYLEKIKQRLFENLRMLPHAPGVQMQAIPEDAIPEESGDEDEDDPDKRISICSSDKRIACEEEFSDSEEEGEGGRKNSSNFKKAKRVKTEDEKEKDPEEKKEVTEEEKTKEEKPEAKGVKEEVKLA
The target of series [4] is T1, Protein deacetylase HDAC6 (Homo sapiens) (UniProt Q9UBN7).
T1 sequence (whole entry): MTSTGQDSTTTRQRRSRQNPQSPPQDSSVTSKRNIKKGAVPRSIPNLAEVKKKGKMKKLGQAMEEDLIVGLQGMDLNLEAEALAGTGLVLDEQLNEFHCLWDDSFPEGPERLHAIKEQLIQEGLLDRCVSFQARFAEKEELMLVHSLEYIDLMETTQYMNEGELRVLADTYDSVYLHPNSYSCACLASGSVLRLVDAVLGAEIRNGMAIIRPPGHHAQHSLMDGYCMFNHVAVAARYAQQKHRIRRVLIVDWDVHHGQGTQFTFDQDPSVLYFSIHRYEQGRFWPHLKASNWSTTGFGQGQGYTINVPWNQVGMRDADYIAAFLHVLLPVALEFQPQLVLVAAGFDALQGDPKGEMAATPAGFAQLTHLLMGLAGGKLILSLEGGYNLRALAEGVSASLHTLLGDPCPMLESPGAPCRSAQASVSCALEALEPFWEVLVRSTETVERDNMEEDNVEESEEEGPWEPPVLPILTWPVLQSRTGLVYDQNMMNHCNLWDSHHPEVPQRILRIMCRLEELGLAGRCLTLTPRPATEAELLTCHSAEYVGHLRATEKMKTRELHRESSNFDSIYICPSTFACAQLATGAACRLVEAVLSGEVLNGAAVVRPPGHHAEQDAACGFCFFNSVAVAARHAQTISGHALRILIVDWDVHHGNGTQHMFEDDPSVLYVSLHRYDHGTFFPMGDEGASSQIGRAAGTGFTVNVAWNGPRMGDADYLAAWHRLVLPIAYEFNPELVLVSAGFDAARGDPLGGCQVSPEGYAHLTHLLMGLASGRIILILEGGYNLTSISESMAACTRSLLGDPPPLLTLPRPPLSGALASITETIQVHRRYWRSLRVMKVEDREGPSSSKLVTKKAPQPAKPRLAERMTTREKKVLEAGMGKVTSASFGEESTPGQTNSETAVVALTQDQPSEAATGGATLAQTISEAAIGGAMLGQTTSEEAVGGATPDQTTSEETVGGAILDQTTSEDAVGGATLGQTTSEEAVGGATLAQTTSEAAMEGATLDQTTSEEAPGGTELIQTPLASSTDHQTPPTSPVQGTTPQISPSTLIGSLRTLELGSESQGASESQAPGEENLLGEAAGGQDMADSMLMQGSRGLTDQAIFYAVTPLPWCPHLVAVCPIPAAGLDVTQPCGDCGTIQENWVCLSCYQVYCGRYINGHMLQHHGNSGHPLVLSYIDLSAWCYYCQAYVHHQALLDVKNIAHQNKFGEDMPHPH
Particulars: MV4-11, 12.5 nM.

The test system of series [5] is Mus musculus. In words: Toxicity in BALB/c-nu mouse xenografted with human HEL cells assessed as body weight loss at 120 mg/kg/day, po administered for 21 days measured everyday during compound dosing. The series is classed as organism-based. Also noted: route oral. Particulars: in vivo, 504 h. In short, it runs like this: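 Male BALB/c-nu mice with s.c. HEL xenografts, 6 per group, given 120 mg/kg/day orally for 21 days; vehicle group received PBS containing DMSO. Body weight monitored regularly during treatment; mean ± SD.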

For series [6], the system named is HEL. The experiment in a line: Cell cycle arrest in human HEL cells assessed as accumulation at S phase at 0.5 uM after 48 hrs by propidium iodide staining-based flow cytometric analysis (reference value: 46.88%). The series is classed as functional. (In general: A flow cytometer gives signals particle by particle.)
Series [7] deals with HEL. The experiment in a line: Antitumor activity against human HEL cells xenografted in po dosed BALB/c-nu mouse administered for 21 days measured every 3 days during compound dosing. The series is classed as functional, organism-based. An outline of the steps: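 Subcutaneous HEL xenograft in right flank of male athymic nude mice, 6 per group, dosing started at ~100 mm³. Oral administration at 100 or 120 mg/kg/day for 21 consecutive days; controls given PBS containing DMSO. Tumors measured by caliper every 3 days (V = ab²/2); tumors weighed after sacrifice; mean ± SD.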

In a further series the target is Histone deacetylase 3 (Homo sapiens, UniProt O15379). The experiment in a line: Inhibition of full length human recombinant HDAC3 expressed in baculovirus infected insect S9 cells using Ac-Leu-GlyLys(Ac)-AMC as substrate after 30 mins by fluorescence assay.
Sequence of Histone deacetylase 3 (O15379 whole entry): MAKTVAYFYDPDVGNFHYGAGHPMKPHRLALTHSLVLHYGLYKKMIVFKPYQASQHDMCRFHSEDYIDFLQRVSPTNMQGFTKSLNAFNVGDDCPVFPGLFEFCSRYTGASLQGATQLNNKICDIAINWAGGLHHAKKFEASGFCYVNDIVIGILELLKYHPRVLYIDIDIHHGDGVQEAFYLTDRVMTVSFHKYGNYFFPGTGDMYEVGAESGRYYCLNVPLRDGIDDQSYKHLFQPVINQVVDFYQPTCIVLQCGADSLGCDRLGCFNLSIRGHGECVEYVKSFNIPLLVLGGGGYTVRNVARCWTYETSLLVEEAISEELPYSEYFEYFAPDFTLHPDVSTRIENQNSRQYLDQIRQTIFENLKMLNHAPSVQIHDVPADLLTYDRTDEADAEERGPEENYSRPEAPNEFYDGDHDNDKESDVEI
The nature of series [8]: Cytotoxicity against human HCT116 cells assessed as growth inhibition after 48 hrs by MTT assay. Format: functional, cell-based. Particulars: HCT-116, 48 h.
The test system of the next series is HeLa. In words: Cytotoxicity against human HeLa cells assessed as growth inhibition after 48 hrs by MTT assay. Format: functional, cell-based.
Series [9] is described as follows: Cytotoxicity against human MDA cells assessed as growth inhibition after 48 hrs by MTT assay. Format: functional, cell-based. A general note: Formazan colour is commonly taken as a measure of viable cells.
For another series, the target named is T2, Histone deacetylase 11 (Homo sapiens, UniProt Q96DB2).
T2 sequence (Q96DB2 whole entry): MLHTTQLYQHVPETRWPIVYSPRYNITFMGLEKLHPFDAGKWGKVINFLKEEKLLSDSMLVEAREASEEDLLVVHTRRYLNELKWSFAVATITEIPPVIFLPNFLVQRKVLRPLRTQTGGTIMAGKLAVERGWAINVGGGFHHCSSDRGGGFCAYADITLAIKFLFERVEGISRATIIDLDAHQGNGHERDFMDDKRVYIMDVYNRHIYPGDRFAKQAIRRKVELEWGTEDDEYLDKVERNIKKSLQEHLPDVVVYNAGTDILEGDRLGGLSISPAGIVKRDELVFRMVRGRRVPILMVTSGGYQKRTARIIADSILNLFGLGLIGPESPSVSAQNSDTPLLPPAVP
In words: Inhibition of full length human recombinant HDAC11 expressed in baculovirus infected insect S9 cells after 30 mins by fluorescence assay.

In series [10] the target is Histone deacetylase 2 (Homo sapiens) (UniProt Q92769). Particulars: HEL, 1 to 10 uM.
Sequence of Histone deacetylase 2 (Homo sapiens) (Q92769 whole entry): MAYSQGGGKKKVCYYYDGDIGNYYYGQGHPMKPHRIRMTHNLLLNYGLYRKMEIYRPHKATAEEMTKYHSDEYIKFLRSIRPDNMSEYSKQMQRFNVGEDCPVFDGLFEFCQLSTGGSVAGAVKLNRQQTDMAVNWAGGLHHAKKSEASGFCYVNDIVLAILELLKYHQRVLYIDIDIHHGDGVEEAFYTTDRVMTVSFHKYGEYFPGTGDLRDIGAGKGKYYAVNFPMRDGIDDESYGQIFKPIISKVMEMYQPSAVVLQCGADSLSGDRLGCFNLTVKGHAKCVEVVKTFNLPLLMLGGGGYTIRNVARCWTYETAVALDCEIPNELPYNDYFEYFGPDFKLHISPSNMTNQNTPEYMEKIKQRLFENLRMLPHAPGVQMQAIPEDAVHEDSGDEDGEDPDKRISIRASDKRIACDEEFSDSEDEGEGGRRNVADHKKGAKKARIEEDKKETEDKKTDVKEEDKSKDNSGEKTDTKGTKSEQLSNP

Molecules are shown by their SMILES. Calls of active or inactive are those of the source. The rule behind the calls is not given here.

By T/C is commonly meant the result in the treated group divided by that in the control group, in per cent. One may read the IC50 as the concentration needed to halve the response being measured. On to `O=C(CCCCCOc1no[n+]([O-])c1S(=O)(=O)c1ccccc1)NO`, for which, in the series with HEL [1], the T/C came out at 56%. In addition, the Activity entry was “Non-toxic” in the series with Mus musculus [2], “Non-toxic” in the series on Mus musculus [5], 9.31% in the series with HEL [6] and “Dose-dependent effect” in the series with HEL [7]. The inhibition entry in series [3], in series [4] and in series [10] was “Active” each time. Also, the 50% inhibitory concentration (IC50) was 532 nM on Histone deacetylase 3; 1510 nM in series [8]; 1550 nM with HeLa; 2250 nM in [9]; 608 nM on Histone deacetylase 11.
